Assay results gathered from unrelated publications.
Lines come from different studies, so protocols differ.
Target: Insulin receptor (INSR, Homo sapiens, UniProt P06213)

Structure (SMILES) | assay | setting | remaining binding [%]
CN(CCCC(F)(F)F)c1nccc(-c2cnn3ncccc23)n1 | binding | 1 µM | 78
N#Cc1ccccc1CSc1nnc2c(n1)[nH]c1ccccc12 | binding, competition with immobilised ligand | 10 µM | 88
CCCOc1ccc([C@@H]2[C@@H](C(=O)O)[C@H](c3ccc4c(c3)OCO4)CN2CC(=O)Nc2c(CC)cccc2CC)cc1 | cell-free assay, competition with immobilised ligand | 1 µM | 89
O=C(NCCCN1CCOCC1)c1ccc(Nc2nccc(-c3cc4ccccc4s3)n2)cc1 | binding, competition with immobilised ligand | 1 µM | 95
CN(C)C(=O)Cn1cc(-c2nc(C3(c4ccc(-c5cnc(N)nc5)cc4)CC3)no2)cn1 | cell-free assay, competition with immobilised ligand | 1 µM | 90
CN(C)c1ncc(F)c(-c2cnn3ncccc23)n1 | binding | 1 µM | 81
O=C(c1ccc(Nc2nccc(-c3cc4ccccc4s3)n2)cc1)N1CCC(N2CCCC2)CC1 | binding, competition with immobilised ligand | 1 µM | 66
C[C@@H]1CN(c2ccc3ncc(-c4ccc5[nH]nc(C6CC6)c5c4)n3n2)C[C@H](C)O1 | binding, competition with immobilised ligand | 0.5 µM | 81
N[C@@H]1CCN(c2nccc(-c3cnn4ncccc34)n2)C1 | binding | 1 µM | 100
CN([C@@H]1CCc2c(CC(=O)O)c3ccccc3n2C1)S(=O)(=O)c1ccc(F)cc1 | cell-free assay, competition with immobilised ligand | 1 µM | 100
COc1cnc(Nc2cccc(S(N)(=O)=O)c2)nc1N1CCN(c2ccccc2)C(=O)C1 | binding, competition with immobilised ligand | 1 µM | 96
C[C@H]1CCN(c2nccc(-c3cnn4ncccc34)n2)C1 | binding | 1 µM | 69
C=CC(=O)N1CCC(C(=O)NCC(=O)N2CCN(c3nc(-c4cnc(N)nc4C(F)F)nc(N4CCOCC4)n3)CC2)CC1 | binding, competition with immobilised ligand | 1 µM | 99
FC(F)(F)Oc1cccc(-c2cnc3ccc(-c4ccncc4)nn23)c1 | cell-free assay, competition with immobilised ligand | 5 µM | 88
CNC(=O)[C@@H]1CC[C@@H](n2c(-c3ccc4cnccc4c3)nc3ccc(C(=O)NCc4cccc(C(N)=O)c4)cc32)C1 | binding, competition with immobilised ligand | 1 µM | 92
CN(C)c1ncnc(-c2ccc3nc(Nc4cc(CN5CCN(C(=O)CC(F)(F)F)CC5)ccn4)[nH]c3c2)c1Cl | cell-free assay, competition with immobilised ligand | 1 µM | 100
CC1CCCN1c1nccc(-c2cnn3ncccc23)n1 (stereo not shown) | binding | 1 µM | 86
COc1ncc2cc3ccccc3nc2c1C#N | cell-free assay, competition with immobilised ligand | 5 µM | 100
CC(=O)C1=C(C)N(c2cccc(C(F)(F)F)c2)C(=O)N[C@@H]1c1ccc(C#N)nc1 | cell-free assay, competition with immobilised ligand | 1 µM | 89.3
Cc1cnn2ncc(-c3ccnc(N(C)C)n3)c2c1 | binding | 1 µM | 68
O=C(Nc1cccnn1)N1CCC(=Cc2cccc(Oc3ccc(C(F)(F)F)cn3)c2)CC1 | cell-free assay, competition with immobilised ligand | 1 µM | 100
O=C(c1ccc(Nc2ncc(Cl)c(-c3cc4ccccc4s3)n2)cc1)N1CCC(N2CCCC2)CC1 | binding, competition with immobilised ligand | 1 µM | 6.1
Nc1c(C(=O)NCc2ccc(C(=O)NCCCC3CCCCC3)cc2)cnn1-c1ccccc1 | cell-free assay, competition with immobilised ligand | 0.1 µM | 100
c1cnn2ncc(-c3ccnc(N4CCC45COC5)n3)c2c1 | binding | 1 µM | 73
O=C(Nc1c[nH]nc1C(=O)NC1CCNCC1)c1cc(F)cc(F)c1 | binding, competition with immobilised ligand | 1 µM | 100
